Results collected from several papers.
Protocols differ between the studies behind these lines.

Fc1ccc(-c2nc3c(N4CCC(CN5CCOCC5)CC4)nccc3[nH]2)cc1F
AUC(0-t) (mouse, blood; intravenous, 2 mg/kg): 4.17 µM·h

NC(=O)c1cc(Oc2ccc(NC(=O)Nc3ccc(Cl)c(C(F)(F)F)c3)c(F)c2)cc[n+]1[O-]
AUC(0-t) (mouse, plasma; oral, 10 mg/kg, single dose): 65 ng·h/mL

COc1nc(-c2cc(C)c(N[C@@H](C)c3cc(F)cc(F)c3)nn2)ccc1-n1cnc(C)c1
AUC(0-t) (male CD-1 mouse, plasma; intravenous, 1 mg/kg, single dose): 1940 ng·h/mL

CCc1ccc(Cc2cc([C@@H]3O[C@H](CO)[C@@H](O)[C@H](O)[C@H]3O)cc3c2CCC3)cc1
AUC(0-t) (male C57BL/6 mouse, plasma; intravenous, 1 mg/kg): 1440 ng·h/mL

Cc1nc(-c2cnc(NC(C)C)n(C)c2=O)ccc1Oc1ccnc(-c2cnn(C)c2)c1
AUC(0-t) (female mouse, plasma; oral, 7.5 mg/kg, single dose): 52600 ng·h/mL

COc1ccc2nccc(N3CCc4c(cc(Cn5ccnc5)cc4-c4cn(C)nc4C(F)(F)F)C3=O)c2c1
AUC(0-t) (male CD-1 mouse, plasma; oral, 10 mg/kg): 2080 ng·h/mL

CNC(=O)c1cc(Oc2ccc(NC(=O)Nc3ccc(Cl)c(C(F)(F)F)c3)c(F)c2)cc[n+]1[O-]
AUC(0-t) (mouse, plasma; oral, 10 mg/kg, single dose): 1930 ng·h/mL

Cc1ccc(NC(=O)c2ccc(CN3CCN(C)CC3)cc2)cc1Nc1nccc(-c2cncc(-c3oncc3C)c2)n1
AUC(0-t) (male C57BL/6 mouse, brain; oral, 100 mg/kg/day): 1170 ng·h/mL

CCOc1ccc(Cc2cc([C@@H]3O[C@H](CO)[C@@H](O)[C@H](O)[C@H]3O)ccc2Cl)cc1
AUC(0-t) (male C57BL/6 mouse, plasma; oral, 1 mg/kg): 457 ng·h/mL

CCn1ncc2c(Nc3ccc(OC(F)(F)F)cc3)ncnc21
AUC(0-t) (male BALB/c mouse, plasma; oral, 20 mg/kg): 201 ng·h/mL

COc1ccc(C(O)COc2ccc(-c3csc(-c4ccc(OCC(O)c5ccc(OC)c(OC)c5)cc4)n3)cc2)cc1OC (stereo not drawn)
AUC(0-t) (C57BL/6 mouse, plasma; oral, 10 mg/kg): 10000 ng·h/mL

Cc1c(C(=O)NN2CCCCC2)nn(-c2ccc(Cl)cc2Cl)c1-c1ccc(Cl)cc1
AUC(0-t) (mouse, plasma; oral, 20 µmol/kg, single dose): 9 µM·h

COc1nc(-c2cc(C)c(N[C@@H](C)c3c(F)cc(F)cc3F)nn2)ccc1-n1cnc(C)c1
AUC(0-t) (male CD-1 mouse, plasma; oral, 5 mg/kg, single dose): 7960 ng·h/mL

Cc1c(C(=O)NN2CCCCC2)nc(-c2ccc(Cl)cc2Cl)n1-c1ccc(OS(=O)(=O)CCC(F)(F)F)cc1
AUC(0-t) (mouse, plasma; oral, 20 µmol/kg, single dose): 6.3 µM·h

COc1ccc2nc(-c3ccccn3)c(N(C)c3ccc(F)cc3)n2c1
AUC(0-t) (male CD-1 mouse, plasma; oral, 50 mg/kg, fasted): 953 ng·h/mL

CC(C)(C)c1cc(NC(=O)Nc2ccc(Oc3ccnc4[nH]c(=O)cnc34)cc2F)n(-c2ccccc2)n1
AUC(0-t) (BALB/c mouse, plasma; intravenous, 2 mg/kg): 154 µM·h

Cn1ccnc1N1CCN(CC2CCN(c3nccc4[nH]c(-c5cc(F)cc(F)c5)nc34)CC2)CC1
AUC(0-t) (BALB/c mouse, blood; oral, 20 mg/kg): 19 µM·h

CN1CCC[C@H](CN2c3ccccc3Sc3ccccc32)C1.O=C(O)CCC(=O)O
AUC(0-t) (mouse, plasma; oral, 64 mg/kg, single dose): 8750 ng·h/mL

CNCCN(C)c1cc(C#N)cc(CCc2cc(C)cc(N)n2)c1
AUC(0-t) (male BALB/c mouse, plasma; intravenous, 2 mg/kg): 180 ng·h/mL

CN1CCN(C2CCN(c3nccc4[nH]c(-c5cc(F)cc(F)c5)nc34)CC2)CC1
AUC(0-t) (BALB/c mouse, blood; oral, 20 mg/kg): 11.8 µM·h

NS(=O)(=O)c1ccc(-c2cc(Nc3ccc(OC(F)(F)F)cc3)ncn2)cc1
AUC(0-t) (male BALB/c mouse, plasma; oral, 20 mg/kg): 9390 ng·h/mL

COc1cc(OC)c2nccc(N3CCc4c(cc(Cn5ccnc5)cc4-c4cn(C)nc4C(F)(F)F)C3=O)c2c1
AUC(0-t) (male CD-1 mouse, plasma; oral, 50 mg/kg): 60600 ng·h/mL

Cc1nc2ccc(F)cc2n1-c1nc(N)c(F)c(Nc2ccc(C(F)(F)F)cc2)n1
AUC(0-t) (nude mouse, plasma; oral, 10 mg/kg): 19300 ng·h/mL

CCOC(=O)c1sc(Nc2ncccn2)nc1-c1ccccn1
AUC(0-t) (male CD-1 mouse, plasma; oral, 10 mg/kg): 195 ng·h/mL

CN1CCC(N2CCN(c3nccc4[nH]c(-c5ccc(F)c(F)c5)nc34)CC2)CC1
AUC(0-t) (BALB/c mouse, blood; oral, 20 mg/kg): 6.63 µM·h

COc1nc(-c2cc(C)c(N[C@@H](C)c3ccc(F)cc3)nn2)ccc1-n1cnc(C)c1
AUC(0-t) (male CD-1 mouse, plasma; oral, 5 mg/kg, single dose): 12700 ng·h/mL

C[C@H]1[C@@H](O)O[C@@H]2O[C@@]3(C)CC[C@H]4[C@H](C)CC[C@@H]1[C@@]24OO3
AUC(0-t) (female SCID mouse, plasma; oral, 120 mg/kg): 1870 ng·h/mL

C=CC(=O)N1CC2CC(n3nc(-c4ccc(C(=O)Nc5ccccn5)cc4)c4c(N)ncnc43)CC2C1 (stereo not drawn)
AUC(0-t) (SCID mouse, plasma; oral, 5 mg/kg): 1120 ng·h/mL

CNC(=O)c1cc(OC)cc2c(N3CCc4c(cc(Cn5ccnc5)cc4-c4cn(C)nc4C(F)(F)F)C3=O)ccnc12
AUC(0-t) (male CD-1 mouse, plasma; intravenous, 3 mg/kg): 3300 ng·h/mL

CN1CCN(CC2CCN(c3cncc4[nH]c(-c5cc(F)cc(F)c5)nc34)CC2)CC1
AUC(0-t) (mouse, blood; intravenous, 2 mg/kg): 0.967 µM·h

CS(=O)(=O)CCNCc1ccc(-c2ccc3ncnc(Nc4ccc(OCc5cccc(F)c5)c(Cl)c4)c3c2)o1
AUC(0-t) (nude mouse, plasma; oral, 100 mg/kg, single dose): 97500 ng·h/mL

CCc1cc(OC)c2nccc(N3CCc4c(cc(Cn5ccnc5)cc4-c4cn(C)nc4C(F)(F)F)C3=O)c2c1
AUC(0-t) (male CD-1 mouse, plasma; oral, 150 mg/kg): 224000 ng·h/mL

Cc1c2c(n(-c3ccc(Cl)cc3Cl)c1-c1ccc(OS(=O)(=O)CCC(F)(F)F)cc1)CCN(N1CCCCC1)C2=O
AUC(0-t) (mouse, plasma; oral, 6 µmol/kg, single dose): 3.6 µM·h

CC[C@H](C)[C@@H]1NC(=O)[C@@](C)(NC(=O)[C@H](CCCNC(=N)N)NC(=O)[C@H](CC(C)C)NC(=O)[C@@H](NC(=O)[C@H](CCC(N)=O)NC(=O)[C@H](CC(C)C)NC(C)=O)[C@@H](C)O)CCCC=CCCC[C@@](C)(C(=O)N[C@@H](CC(C)C)C(=O)N[C@@H](Cc2ccc3ccccc3c2)C(N)=O)NC(=O)[C@H](CCCNC(=N)N)NC(=O)[C@H](CCC(N)=O)NC1=O
AUC(0-t) (male BALB/c mouse, plasma; intravenous, 5 mg/kg): 124000 ng·h/mL

CCc1cc(C(=O)NC)c2nccc(N3CCc4c(cc(Cn5ccnc5)cc4-c4cn(C)nc4C(F)(F)F)C3=O)c2c1
AUC(0-t) (male CD-1 mouse, plasma; oral, 50 mg/kg): 122000 ng·h/mL

CN1CCN(c2nccc3nc(-c4ccc(F)c(F)c4)[nH]c23)CC1
AUC(0-t) (mouse, blood; oral, 5 mg/kg): 3.25 µM·h

CSc1cc(Oc2ccnc3[nH]c(=O)cnc23)ccc1NC(=O)Nc1cc(C(C)(C)C)nn1-c1ccccc1
AUC(0-t) (BALB/c mouse, plasma; oral, 10 mg/kg): 275 µM·h

Cc1ccc2cncc(N3CCc4c(cc(Cn5ccnc5)cc4-c4cn(C)nc4C(F)(F)F)C3=O)c2c1
AUC(0-t) (male CD-1 mouse, plasma; oral, 10 mg/kg): 4420 ng·h/mL

O=S(=O)(c1ccc(-c2ccc3nccc(Nc4ccncn4)c3c2)cc1)N1CCOCC1
AUC(0-t) (female BALB/c mouse, plasma; intraperitoneal, 10 mg/kg): 9510 ng·h/mL
